# Legend:
# [1] = molecular target: Epidermal growth factor receptor (Homo sapiens, UniProt P00533); assay: Inhibition of EGFR after 80 mins by radiometric protein kinase assay
# [2] = molecular target: Receptor tyrosine-protein kinase erbB-2 (Homo sapiens, UniProt P04626); assay: Inhibition of ERBB2 after 80 mins by radiometric protein kinase assay
# In short: (§1)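 The substrate was Poly(Glu,Tyr)4:1. 12 concentrations were run in triplicate with 1% final DMSO, at 30 °C for 80 min. Reactions were stopped with 2% H₃PO₄, washed with 0.9% NaCl, and ³³P incorporation was read by scintillation counting.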
# [3] = molecular target: Insulin-like growth factor 1 receptor (Homo sapiens, UniProt P08069); assay: Inhibition of IGF1R after 80 mins by radiometric protein kinase assay
# In short: (§2)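 Radiometric [γ-33P]-ATP kinase assay with poly(Glu,Tyr) 4:1 substrate. Reaction run 80 min at 30 °C, stopped with 2% H3PO4 and washed with 0.9% NaCl. 33Pi incorporation counted by microplate scintillation. IC50 from 12 concentrations tested in triplicate, with Z'-factor used as plate control.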
# [4] = molecular target: Mast/stem cell growth factor receptor Kit (Homo sapiens, UniProt P10721); assay: Inhibition of KIT after 80 mins by radiometric protein kinase assay; in short: as §1
# [5] = molecular target: Platelet-derived growth factor receptor alpha (Homo sapiens, UniProt P16234); assay: Inhibition of PDGFRalpha after 80 mins by radiometric protein kinase assay
# In short: (§3)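 Radiometric [γ-33P]-ATP kinase assay with poly(Ala,Glu,Lys,Tyr) 6:2:5:1 substrate. Incubated 30 °C for 80 min, then stopped with 2% H3PO4 and washed with 0.9% NaCl. 33Pi incorporation read by scintillation counting. IC50 from 12 concentrations in triplicate; plate quality checked by Z'-factor.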
# [6] = molecular target: Platelet-derived growth factor receptor beta (Homo sapiens, UniProt P09619); assay: Inhibition of PDGFRbeta after 80 mins by radiometric protein kinase assay
# Angiopoietin-1 receptor = Angiopoietin-1 receptor (Homo sapiens, UniProt Q02763); assay: Inhibition of TIE2 after 80 mins by radiometric protein kinase assay; in short: as §3
# [7] = molecular target: Vascular endothelial growth factor receptor 1 (Homo sapiens, UniProt P17948); assay: Inhibition of VEGFR1 after 80 mins by radiometric protein kinase assay; in short: as §2
# [8] = molecular target: Vascular endothelial growth factor receptor 2 (Homo sapiens, UniProt P35968); assay: Inhibition of VEGFR2 after 80 mins by radiometric protein kinase assay; in short: as §2
# [9] = molecular target: Vascular endothelial growth factor receptor 3 (Homo sapiens, UniProt P35916); assay: Inhibition of VEGFR3 after 80 mins by radiometric protein kinase assay; in short: as §2
# Chain of Vascular endothelial growth factor receptor 2 (P35968 whole entry): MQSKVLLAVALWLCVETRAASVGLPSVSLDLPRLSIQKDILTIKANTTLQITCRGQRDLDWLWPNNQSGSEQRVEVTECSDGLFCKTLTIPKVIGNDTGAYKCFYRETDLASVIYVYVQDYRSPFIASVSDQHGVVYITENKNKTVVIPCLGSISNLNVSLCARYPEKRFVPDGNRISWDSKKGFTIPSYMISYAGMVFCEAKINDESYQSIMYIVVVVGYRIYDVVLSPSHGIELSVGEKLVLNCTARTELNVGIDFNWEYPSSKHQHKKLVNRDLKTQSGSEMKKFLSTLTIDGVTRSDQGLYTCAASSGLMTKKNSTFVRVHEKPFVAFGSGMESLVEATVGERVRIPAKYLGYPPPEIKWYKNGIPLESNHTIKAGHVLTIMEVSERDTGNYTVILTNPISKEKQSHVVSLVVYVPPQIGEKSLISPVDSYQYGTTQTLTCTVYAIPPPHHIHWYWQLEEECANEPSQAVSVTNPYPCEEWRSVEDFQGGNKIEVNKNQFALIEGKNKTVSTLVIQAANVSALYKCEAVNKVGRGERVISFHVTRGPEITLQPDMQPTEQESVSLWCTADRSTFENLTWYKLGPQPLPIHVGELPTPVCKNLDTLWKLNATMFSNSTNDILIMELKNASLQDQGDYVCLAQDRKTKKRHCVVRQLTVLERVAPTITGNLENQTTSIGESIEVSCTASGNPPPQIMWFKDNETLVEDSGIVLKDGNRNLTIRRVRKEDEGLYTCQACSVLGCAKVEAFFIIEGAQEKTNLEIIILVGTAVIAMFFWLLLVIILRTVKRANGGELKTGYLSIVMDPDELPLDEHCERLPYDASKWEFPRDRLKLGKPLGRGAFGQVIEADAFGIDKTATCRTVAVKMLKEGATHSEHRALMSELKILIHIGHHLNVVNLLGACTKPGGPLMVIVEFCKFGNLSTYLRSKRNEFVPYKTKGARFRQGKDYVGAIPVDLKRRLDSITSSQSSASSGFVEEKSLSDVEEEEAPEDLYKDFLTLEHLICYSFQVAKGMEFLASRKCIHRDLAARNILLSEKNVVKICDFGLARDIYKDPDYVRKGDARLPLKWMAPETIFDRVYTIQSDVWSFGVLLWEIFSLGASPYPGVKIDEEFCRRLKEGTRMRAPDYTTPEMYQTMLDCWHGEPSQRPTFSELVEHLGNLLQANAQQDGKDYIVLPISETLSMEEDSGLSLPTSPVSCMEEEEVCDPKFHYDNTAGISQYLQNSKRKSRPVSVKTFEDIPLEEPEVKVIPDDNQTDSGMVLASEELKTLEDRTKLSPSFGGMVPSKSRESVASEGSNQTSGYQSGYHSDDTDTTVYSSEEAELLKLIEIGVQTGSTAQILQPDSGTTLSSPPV
# Chain of Receptor tyrosine-protein kinase erbB-2 (P04626 whole entry): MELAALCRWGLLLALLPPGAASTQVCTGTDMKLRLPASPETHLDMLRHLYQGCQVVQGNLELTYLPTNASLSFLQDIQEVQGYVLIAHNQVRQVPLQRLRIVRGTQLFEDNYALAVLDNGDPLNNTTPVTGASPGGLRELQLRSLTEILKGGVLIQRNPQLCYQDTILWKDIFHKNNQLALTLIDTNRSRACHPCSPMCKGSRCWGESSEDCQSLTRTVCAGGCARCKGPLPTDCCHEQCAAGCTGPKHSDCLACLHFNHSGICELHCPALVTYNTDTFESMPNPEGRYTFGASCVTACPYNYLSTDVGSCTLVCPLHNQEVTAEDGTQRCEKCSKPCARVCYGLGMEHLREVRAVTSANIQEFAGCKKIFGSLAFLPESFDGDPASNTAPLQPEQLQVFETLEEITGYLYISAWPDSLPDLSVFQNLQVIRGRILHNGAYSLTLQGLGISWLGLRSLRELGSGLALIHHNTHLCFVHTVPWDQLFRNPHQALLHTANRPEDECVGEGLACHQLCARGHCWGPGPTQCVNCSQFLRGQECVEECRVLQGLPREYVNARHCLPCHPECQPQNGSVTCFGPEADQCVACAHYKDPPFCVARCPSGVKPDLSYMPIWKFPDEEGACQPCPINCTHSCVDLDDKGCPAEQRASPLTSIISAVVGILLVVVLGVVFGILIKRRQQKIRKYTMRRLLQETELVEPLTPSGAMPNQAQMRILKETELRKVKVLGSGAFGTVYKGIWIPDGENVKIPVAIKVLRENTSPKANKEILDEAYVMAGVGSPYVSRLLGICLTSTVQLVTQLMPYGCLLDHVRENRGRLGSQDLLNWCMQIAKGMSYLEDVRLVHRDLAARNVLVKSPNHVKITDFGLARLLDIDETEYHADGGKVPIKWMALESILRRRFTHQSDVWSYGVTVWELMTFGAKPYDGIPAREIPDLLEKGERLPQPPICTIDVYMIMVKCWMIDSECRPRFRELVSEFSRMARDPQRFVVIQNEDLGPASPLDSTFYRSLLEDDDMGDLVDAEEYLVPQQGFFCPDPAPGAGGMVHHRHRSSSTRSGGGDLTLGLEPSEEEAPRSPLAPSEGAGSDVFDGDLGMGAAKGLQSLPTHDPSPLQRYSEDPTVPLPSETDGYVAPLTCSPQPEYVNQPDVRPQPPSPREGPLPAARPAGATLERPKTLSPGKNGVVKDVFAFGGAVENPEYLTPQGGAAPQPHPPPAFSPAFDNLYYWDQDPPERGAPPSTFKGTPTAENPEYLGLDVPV
# Chain of Platelet-derived growth factor receptor alpha (P16234 whole entry): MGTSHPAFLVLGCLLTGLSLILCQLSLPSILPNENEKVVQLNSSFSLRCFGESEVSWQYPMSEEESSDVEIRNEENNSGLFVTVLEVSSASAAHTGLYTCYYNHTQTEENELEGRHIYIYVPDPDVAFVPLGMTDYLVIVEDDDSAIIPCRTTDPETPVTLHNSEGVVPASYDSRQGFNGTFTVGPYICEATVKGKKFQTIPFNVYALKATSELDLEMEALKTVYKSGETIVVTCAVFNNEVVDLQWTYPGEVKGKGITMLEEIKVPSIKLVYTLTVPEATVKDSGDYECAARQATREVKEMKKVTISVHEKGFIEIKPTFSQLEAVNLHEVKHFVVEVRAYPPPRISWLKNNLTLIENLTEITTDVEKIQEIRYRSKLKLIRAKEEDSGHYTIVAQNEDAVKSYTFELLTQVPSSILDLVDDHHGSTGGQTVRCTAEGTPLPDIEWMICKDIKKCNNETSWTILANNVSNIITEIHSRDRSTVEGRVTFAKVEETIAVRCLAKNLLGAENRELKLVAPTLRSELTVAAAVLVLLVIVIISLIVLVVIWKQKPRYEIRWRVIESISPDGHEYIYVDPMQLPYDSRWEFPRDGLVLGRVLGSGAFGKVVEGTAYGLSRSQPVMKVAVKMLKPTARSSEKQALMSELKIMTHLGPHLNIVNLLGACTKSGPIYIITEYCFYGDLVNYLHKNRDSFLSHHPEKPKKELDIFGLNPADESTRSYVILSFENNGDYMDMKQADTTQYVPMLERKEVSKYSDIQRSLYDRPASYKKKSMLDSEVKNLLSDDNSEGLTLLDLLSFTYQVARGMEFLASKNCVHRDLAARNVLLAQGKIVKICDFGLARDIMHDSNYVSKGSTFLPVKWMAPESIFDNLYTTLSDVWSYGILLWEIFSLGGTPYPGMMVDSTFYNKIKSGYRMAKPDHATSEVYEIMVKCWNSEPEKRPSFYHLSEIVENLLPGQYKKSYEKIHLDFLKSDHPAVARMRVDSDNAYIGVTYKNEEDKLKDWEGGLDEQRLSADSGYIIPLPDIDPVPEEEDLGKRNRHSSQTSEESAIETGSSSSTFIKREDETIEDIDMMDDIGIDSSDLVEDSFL
# Chain of Vascular endothelial growth factor receptor 1 (P17948 whole entry): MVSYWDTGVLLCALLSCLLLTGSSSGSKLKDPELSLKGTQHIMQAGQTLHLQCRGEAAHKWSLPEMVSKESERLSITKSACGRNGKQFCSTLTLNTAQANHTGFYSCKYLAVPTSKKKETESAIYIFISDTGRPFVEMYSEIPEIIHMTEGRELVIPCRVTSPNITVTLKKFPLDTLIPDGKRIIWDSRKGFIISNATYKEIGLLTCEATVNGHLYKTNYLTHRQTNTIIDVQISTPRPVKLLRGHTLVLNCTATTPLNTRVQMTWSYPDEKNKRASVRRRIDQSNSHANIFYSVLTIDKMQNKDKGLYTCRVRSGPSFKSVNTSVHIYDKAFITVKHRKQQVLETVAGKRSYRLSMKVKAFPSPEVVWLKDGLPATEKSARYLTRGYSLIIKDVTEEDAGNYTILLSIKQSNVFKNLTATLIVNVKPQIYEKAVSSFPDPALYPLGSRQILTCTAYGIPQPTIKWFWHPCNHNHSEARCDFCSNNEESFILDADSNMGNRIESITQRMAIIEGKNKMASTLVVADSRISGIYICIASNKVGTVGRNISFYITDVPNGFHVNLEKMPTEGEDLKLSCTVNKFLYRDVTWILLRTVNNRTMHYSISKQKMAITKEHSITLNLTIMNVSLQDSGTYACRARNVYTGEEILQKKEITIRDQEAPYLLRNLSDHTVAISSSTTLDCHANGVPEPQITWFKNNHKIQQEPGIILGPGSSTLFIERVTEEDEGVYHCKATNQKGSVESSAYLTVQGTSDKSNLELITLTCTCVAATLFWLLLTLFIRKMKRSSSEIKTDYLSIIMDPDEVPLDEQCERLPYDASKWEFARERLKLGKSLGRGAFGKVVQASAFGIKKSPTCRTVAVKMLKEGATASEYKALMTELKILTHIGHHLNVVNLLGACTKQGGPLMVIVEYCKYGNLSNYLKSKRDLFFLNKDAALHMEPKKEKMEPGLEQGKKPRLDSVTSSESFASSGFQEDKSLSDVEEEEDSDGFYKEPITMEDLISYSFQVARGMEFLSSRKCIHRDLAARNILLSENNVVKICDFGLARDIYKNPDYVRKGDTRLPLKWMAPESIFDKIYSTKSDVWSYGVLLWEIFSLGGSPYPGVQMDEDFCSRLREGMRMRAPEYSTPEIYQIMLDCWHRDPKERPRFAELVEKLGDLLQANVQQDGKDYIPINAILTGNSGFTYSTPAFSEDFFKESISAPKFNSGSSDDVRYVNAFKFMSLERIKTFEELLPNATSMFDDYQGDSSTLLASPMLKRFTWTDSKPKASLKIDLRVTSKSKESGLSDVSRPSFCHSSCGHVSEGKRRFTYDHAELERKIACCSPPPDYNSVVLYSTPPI
SMILES,IC50 [1],IC50 [2],IC50 [3],IC50 [4],IC50 [5],IC50 [6],IC50 (Angiopoietin-1 receptor),IC50 [7],IC50 [8],IC50 [9]
COc1cc(C2=C(c3c[nH]c4ccc(Br)cc34)C(=O)NC2=O)cc(OC)c1OC,5800 nM,13300 nM,4240 nM,3220 nM,1160 nM,900 nM,2370 nM,72.4 nM,22.5 nM,21 nM
COc1cc(C2=C(c3c[nH]c4ccc(I)cc34)C(=O)NC2=O)cc(OC)c1OC,,15200 nM,3200 nM,3330 nM,1310 nM,858 nM,3960 nM,69.4 nM,24.9 nM,29.5 nM
